This note sets out measurements from ChEMBL document CHEMBL1921730, “The anti-malarial activity of bivalent imidazolium salts” (Bioorg Med Chem, 2011).

Each structure is given as a SMILES string. Calls of active or inactive are those of the source. The rule behind the calls is not given here.

Assay [1] concerns Plasmodium falciparum. Description: Antiplasmodial activity against Plasmodium falciparum 3D7 assessed as reduction in parasitemia measured between day 1 and day 2 relative to control. It is filed as functional, organism-based. The method, boiled down:
(§1)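 P. falciparum 3D7 cultures synchronized at mature stage on Percoll one day before the start. Set to 1% hematocrit and 2% parasitemia, treated with 40 nM or 83 nM compound, and sampled every 24 h for 4 days. Parasitemia counted on Giemsa-stained smears. Controls: uninfected RBCs, untreated cultures, sulfated β-cyclodextrin sodium salt and chloroquine.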

The subject of assay [2] is Plasmodium falciparum. Description: Antiplasmodial activity against Plasmodium falciparum assessed as inhibition of merozoite invasion of RBCs at 1 uM after 48 hrs by SYBR green 1 fluorescence-based flow cytometry. It is filed as functional, organism-based. In outline: (§2)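 Sorbitol-synchronized ring-stage P. falciparum set to 5% parasitemia and 0.5% hematocrit, then treated for 48 h. An equal volume of RPMI-1640 with 0.2 µL/mL stock SYBR-Green was added for 1 h in the dark before flow cytometry (~200,000 events). Quadrant counts of parasitized, non-parasitized and small DNA-containing events were taken relative to total erythrocytes.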

Assay [3] concerns Plasmodium falciparum. The assay can be described thus: Antiplasmodial activity against Plasmodium falciparum assessed as inhibition of parasite LDH activity after 72 hrs. It is filed as functional, organism-based. In outline: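 P. falciparum ItG grown in O+ human erythrocytes in RPMI-1640 with 10% human serum and 50 µM hypoxanthine. DMSO stocks (10 mg/mL) diluted two-fold serially; culture at 2% hematocrit and 2% parasitemia incubated 72 h at 37 °C under 95% N₂/3% CO₂/2% O₂. pLDH assay read at 595 nm after 1 h; IC50 by non-linear regression, mean ± SEM, n = 4; chloroquine positive control.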

Another assay concerns CHO. The assay can be described thus: Cytotoxicity against CHO cells after 48 hrs by MTT assay. Format: cell-based. The conditions noted are these: Cricetulus griseus. In outline: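 CHO cells grown in RPMI-1640 with 10% fetal calf serum, 25 mM HEPES and gentamicin, to 50% confluency, then given two-fold gradients from 10 mg/mL DMSO stocks; DMSO-only control. After 48 h, MTT (10 mg/mL) was added for 30 min, then DMSO; absorbance read at 650 nm. IC50 by non-linear regression of sigmoidal dose-response curves; four determinations, mean ± SEM.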

The nature of assay [4]: Ratio of IC50 for CHO cells to IC50 for Plasmodium falciparum.
The subject of assay [5] is Plasmodium falciparum. Description: Antiplasmodial activity against Plasmodium falciparum 3D7 assessed as reduction in parasitemia at 40 nM measured between day 1 and day 2 relative to control. Format: functional, organism-based. The method, boiled down:
as §1

In assay [6] the test system is Plasmodium falciparum. The assay can be described thus: Antiplasmodial activity against Plasmodium falciparum 3D7 assessed as reduction in parasitemia at 83 nM measured between day 1 and day 2 relative to control. It is filed as functional, organism-based. The method, boiled down: as §1
Assay [7] deals with Plasmodium falciparum. Description: Antiplasmodial activity against Plasmodium falciparum assessed as inhibition of merozoite invasion of RBCs at 20 uM after 48 hrs by SYBR green 1 fluorescence-based flow cytometry. Format: functional, organism-based. In outline:
as §2
On the technique in general: A flow cytometer gives signals particle by particle.

In assay [8] the test system is Plasmodium berghei. Description: Antiplasmodial activity against Plasmodium berghei infected in BALB/c mouse assessed as delay in onset of parasitemia at 75 ug/day infused once daily for 3 days by Giemsa staining relative to control. It is filed as functional, organism-based. In outline:
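Female Balb/c mice, 6–8 weeks old, infected with 10⁶ P. berghei on Day 0 and followed by Giemsa-stained blood films until parasites appeared. Then infused once daily for three days with 0.5 mL RPMI-1640 or compound in RPMI-1640; vehicle control 1% (v/v) DMSO in RPMI-1640; chloroquine 15 mg/kg/day as positive control. Parasitemia by Giemsa films; five mice per group.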

The subject of assay [9] is Plasmodium falciparum. Description: Antiplasmodial activity against Plasmodium falciparum assessed as inhibition of parasite adherence to RBCs at 20 uM after 48 hrs by microscopic analysis. Format: functional, organism-based.
For assay [10], the system named is Plasmodium berghei. The assay can be described thus: Antiplasmodial activity against Plasmodium berghei infected in BALB/c mouse assessed as delay in onset of parasitemia infused once daily for 3 days by Giemsa staining relative to control.
Assay [11] deals with Plasmodium berghei. The assay can be described thus: Antiplasmodial activity against Plasmodium berghei infected in BALB/c mouse assessed as reduction in parasitemia at 15 mg/kg infused once daily for 4 days measured after 4 days by YOYO-1 staining based flow cytometry relative to control. Also noted: scale not given: the % may be the effect or the level left.

In the case of `CCN(CC)CCCC(C)Nc1ccnc2cc(Cl)ccc12` (configuration not stated), the result in the assay on Plasmodium falciparum [1] was Active. Further, in the assay with Plasmodium falciparum [2], the inhibition result was “Active”.

For the molecule `C[n+]1cnn(CCCCCCCCCCCCn2c[n+](C)cn2)c1.[I-].[I-]`, the IC50 – broadly, the concentration that inhibits the measured activity by half – worked out at 8 nM with Plasmodium falciparum [3] and 52 µM in the assay on CHO. Further, in [4], the “Ratio IC50” value is 6500. In addition, in the assay on Plasmodium falciparum [5], the result was inactive. The outcome in the assay with Plasmodium falciparum [6] and with Plasmodium berghei [8] was Active. For the same molecule, in the assay on Plasmodium falciparum [7], the inhibition result was “inactive”. The inhibition entry with Plasmodium falciparum [9] was “Active”. In addition, the Activity in the assay with Plasmodium berghei [10] is reported as 50%; in the assay with Plasmodium berghei [11], 75%.
